In ChEMBL document CHEMBL2321766, “Optimization of a Novel Series of TRPV4 Antagonists with In Vivo Activity in a Model of Pulmonary Edema” (ACS Med Chem Lett, 2013):
Active and inactive are the calls of the source. The calls are words filed in the database; no cut-off is given here.

Columns and labels:
[1] = (§1) Half life in Sprague-Dawley rat plasma at 2 mg/kg, po by HPLC-MS/MS analysis; assay type: ADME, organism-based; set-up: dose 2 mg/kg, route oral; conditions: Sprague-Dawley, plasma
[2] = Clearance in Sprague-Dawley rat plasma at 1 mg/kg, iv by HPLC-MS/MS analysis; assay type: ADME, organism-based; set-up: dose 1 mg/kg, route intravenous
[3] = biological target: T1, Transient receptor potential cation channel subfamily V member 4 (Homo sapiens, UniProt Q9HBA0); assay: Antagonist activity at human recombinant TRPV4 expressed in BacMam virus infected HEK MSRII cells assessed as inhibition of GSK634775-induced calcium […] treated 10 mins prior to TRPV4 agonist, GSK634775 by FLIPR assay
T1 sequence (Q9HBA0 whole entry): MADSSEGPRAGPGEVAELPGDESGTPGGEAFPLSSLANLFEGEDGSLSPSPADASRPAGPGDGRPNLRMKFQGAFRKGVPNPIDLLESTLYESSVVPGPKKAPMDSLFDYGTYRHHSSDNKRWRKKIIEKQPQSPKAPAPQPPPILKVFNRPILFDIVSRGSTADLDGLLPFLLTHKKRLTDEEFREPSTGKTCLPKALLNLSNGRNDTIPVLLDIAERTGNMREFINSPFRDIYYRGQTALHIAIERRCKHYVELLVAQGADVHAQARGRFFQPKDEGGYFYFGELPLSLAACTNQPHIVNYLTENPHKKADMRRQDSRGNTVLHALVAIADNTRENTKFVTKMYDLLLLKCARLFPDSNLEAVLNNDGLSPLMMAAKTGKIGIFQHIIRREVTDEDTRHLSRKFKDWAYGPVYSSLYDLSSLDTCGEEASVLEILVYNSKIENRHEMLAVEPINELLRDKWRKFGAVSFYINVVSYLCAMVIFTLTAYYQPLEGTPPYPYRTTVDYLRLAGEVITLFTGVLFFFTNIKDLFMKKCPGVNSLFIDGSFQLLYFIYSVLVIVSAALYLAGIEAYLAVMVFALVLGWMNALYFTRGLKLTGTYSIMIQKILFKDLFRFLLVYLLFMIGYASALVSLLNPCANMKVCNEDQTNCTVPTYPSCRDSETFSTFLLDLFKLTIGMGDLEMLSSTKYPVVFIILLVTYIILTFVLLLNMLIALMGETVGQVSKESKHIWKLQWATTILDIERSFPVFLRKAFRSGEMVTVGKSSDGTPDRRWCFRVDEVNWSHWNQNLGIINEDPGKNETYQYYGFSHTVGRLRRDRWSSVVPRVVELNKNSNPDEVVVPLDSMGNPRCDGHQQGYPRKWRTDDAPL

[4] = Oral bioavailability in Sprague-Dawley rat at 2 mg/kg by HPLC-MS/MS analysis; assay type: ADME, organism-based; conditions: in vivo
Plasma [5] = assay: Fraction unbound in rat plasma; assay type: ADME, cell-free
Plasma [6] = assay: Fraction unbound in human plasma; assay type: ADME, cell-free
[7] = biological target: Sodium channel protein type 5 subunit alpha (Homo sapiens, UniProt Q14524); assay: Inhibition of human Nav1.5 expressed in HEK293 cells at >10 uM; assay type: cell-based
Rattus norvegicus [8] = assay: Decrease in lung/body weight ratio in GSK1016790A-induced Sprague-Dawley rat pulmonary edema model at 10 mg/kg, iv administered 30 mins prior to GSK-1016790A injection; assay type: functional, organism-based; set-up: dose 10 mg/kg
How it was run: (§2)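 Rats given vehicle, 3 or 10 mg/kg iv 30 min before iv challenge with the TRPV4 agonist GSK1016790A at rising doses. Mean arterial pressure recorded during pretreatment and after agonist. Pulmonary edema scored as wet lung weight/body weight ratio, compared with vehicle-treated rats. Plasma drug levels measured at both doses.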

[9] = biological target: T1, Transient receptor potential cation channel subfamily V member 4; assay: Agonist activity at human TRPV4
[10] = biological target: Potassium voltage-gated channel subfamily A member 5 (Homo sapiens) (UniProt P22460); assay: Inhibition of human Kv1.5 expressed in CHO cells assessed as decrease in channel current at > 10 uM by patch clamp analysis; assay type: cell-based
Chain of Potassium voltage-gated channel subfamily A member 5 (Homo sapiens) (P22460 whole entry): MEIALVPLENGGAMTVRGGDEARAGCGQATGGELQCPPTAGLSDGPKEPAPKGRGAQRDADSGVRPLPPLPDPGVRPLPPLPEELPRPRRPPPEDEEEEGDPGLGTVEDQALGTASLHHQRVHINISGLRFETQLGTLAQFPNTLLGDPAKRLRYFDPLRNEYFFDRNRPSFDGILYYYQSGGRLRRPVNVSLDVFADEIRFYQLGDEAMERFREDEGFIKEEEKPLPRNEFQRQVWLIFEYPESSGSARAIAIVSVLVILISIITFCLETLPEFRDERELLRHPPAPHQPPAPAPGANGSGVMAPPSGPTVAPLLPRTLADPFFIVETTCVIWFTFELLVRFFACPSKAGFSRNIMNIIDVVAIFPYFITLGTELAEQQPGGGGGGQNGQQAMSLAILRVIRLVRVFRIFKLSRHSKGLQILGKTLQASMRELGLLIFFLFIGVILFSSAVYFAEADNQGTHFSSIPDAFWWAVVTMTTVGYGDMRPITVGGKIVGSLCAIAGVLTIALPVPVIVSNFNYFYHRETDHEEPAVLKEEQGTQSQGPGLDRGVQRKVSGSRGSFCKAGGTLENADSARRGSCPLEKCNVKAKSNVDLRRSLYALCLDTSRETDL

[11] = biological target: Voltage-dependent L-type calcium channel subunit alpha-1C (Homo sapiens, UniProt Q13936); assay: Inhibition of human Cav1.2 expressed in HEK293 cells assessed as decrease in calcium […] at >10 uM by FLIPR analysis; assay type: cell-based
Chain of Voltage-dependent L-type calcium channel subunit alpha-1C (Q13936 whole entry): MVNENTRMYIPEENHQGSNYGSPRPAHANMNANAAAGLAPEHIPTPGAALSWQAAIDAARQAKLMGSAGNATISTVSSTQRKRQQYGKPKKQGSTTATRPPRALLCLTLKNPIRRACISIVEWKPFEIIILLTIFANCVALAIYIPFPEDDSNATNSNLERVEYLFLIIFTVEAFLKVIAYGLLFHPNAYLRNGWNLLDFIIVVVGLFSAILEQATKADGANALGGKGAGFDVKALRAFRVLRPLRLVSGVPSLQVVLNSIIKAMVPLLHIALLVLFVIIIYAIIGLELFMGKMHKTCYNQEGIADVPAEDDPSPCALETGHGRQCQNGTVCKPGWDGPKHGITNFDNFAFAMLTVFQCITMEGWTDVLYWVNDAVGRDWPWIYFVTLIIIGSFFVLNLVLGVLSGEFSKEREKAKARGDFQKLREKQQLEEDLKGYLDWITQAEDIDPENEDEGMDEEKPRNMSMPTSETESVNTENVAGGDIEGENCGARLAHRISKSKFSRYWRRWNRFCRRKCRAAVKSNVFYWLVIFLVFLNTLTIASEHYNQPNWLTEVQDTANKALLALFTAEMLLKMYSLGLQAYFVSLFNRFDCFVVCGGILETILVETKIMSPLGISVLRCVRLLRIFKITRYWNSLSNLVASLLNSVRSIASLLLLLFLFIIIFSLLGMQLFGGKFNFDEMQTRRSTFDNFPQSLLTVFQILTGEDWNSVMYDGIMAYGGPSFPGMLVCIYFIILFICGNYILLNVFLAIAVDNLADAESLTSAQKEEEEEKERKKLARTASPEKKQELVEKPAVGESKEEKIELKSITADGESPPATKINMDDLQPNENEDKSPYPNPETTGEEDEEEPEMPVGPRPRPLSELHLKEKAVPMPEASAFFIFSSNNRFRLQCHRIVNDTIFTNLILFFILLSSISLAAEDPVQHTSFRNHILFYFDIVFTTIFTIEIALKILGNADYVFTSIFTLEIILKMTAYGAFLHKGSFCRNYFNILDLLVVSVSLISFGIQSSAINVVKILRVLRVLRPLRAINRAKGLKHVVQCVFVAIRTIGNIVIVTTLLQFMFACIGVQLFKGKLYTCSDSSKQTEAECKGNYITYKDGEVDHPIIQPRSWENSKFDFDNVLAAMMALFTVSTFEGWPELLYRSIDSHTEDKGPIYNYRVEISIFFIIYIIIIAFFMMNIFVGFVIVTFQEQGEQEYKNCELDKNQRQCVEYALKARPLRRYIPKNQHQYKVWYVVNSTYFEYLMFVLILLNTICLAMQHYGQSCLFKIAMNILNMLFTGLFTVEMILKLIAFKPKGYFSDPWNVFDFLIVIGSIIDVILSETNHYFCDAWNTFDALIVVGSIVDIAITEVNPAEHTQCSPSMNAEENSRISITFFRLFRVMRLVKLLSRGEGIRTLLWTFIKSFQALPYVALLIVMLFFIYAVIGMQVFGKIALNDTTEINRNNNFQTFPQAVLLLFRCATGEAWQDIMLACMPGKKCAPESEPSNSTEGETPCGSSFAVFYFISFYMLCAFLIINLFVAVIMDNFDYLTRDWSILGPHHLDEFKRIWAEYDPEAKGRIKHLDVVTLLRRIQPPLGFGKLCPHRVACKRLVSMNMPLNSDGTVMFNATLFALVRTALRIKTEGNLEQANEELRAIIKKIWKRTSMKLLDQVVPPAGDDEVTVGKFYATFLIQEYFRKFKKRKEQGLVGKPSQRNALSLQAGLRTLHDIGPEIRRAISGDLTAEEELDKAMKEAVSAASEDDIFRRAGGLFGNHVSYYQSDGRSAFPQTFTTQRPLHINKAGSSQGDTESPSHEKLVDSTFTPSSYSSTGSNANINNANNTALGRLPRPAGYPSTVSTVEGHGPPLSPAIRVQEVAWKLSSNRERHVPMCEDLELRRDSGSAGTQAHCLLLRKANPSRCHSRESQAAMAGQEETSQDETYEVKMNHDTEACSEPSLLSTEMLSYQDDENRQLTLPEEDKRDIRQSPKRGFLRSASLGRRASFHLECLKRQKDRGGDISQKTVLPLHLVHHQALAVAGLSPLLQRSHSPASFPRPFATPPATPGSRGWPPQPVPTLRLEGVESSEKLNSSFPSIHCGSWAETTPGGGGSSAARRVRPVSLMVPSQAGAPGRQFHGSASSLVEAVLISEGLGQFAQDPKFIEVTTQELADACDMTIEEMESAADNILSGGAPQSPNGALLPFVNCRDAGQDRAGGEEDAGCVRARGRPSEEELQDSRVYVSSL

[12] = biological target: Transient receptor potential cation channel subfamily V member 4 (Rattus norvegicus, UniProt Q9ERZ8); assay: Antagonist activity at rat TRPV4
Chain of Transient receptor potential cation channel subfamily V member 4 (Rattus norvegicus, UniProt Q9ERZ8) (Q9ERZ8 whole entry): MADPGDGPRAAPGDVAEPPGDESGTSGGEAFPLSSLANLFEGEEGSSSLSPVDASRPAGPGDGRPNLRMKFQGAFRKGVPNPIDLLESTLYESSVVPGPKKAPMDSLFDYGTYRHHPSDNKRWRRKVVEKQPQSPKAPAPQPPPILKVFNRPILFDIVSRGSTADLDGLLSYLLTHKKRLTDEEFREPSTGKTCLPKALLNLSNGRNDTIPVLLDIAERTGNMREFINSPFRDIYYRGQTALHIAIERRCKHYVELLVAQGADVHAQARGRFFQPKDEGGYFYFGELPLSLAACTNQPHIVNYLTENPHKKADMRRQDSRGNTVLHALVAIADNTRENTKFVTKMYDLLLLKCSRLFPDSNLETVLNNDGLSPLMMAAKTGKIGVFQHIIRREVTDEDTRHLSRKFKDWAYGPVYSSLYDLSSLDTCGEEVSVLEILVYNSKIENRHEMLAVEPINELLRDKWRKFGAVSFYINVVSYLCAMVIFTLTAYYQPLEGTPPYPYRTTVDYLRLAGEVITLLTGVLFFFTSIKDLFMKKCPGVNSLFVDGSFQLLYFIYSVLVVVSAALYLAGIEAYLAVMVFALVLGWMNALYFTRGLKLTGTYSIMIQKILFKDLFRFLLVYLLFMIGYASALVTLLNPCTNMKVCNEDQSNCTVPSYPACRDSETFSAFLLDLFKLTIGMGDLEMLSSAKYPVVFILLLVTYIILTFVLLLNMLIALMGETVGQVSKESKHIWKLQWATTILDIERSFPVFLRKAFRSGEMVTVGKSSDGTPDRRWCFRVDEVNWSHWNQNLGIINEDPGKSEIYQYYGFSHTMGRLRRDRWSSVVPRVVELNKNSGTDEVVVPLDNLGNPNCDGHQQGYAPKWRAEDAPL

[13] = biological target: Transient receptor potential cation channel subfamily V member 4 (Rattus norvegicus) (UniProt Q9ERZ8); assay: Agonist activity at rat TRPV4
Chain of Transient receptor potential cation channel subfamily V member 4 (Rattus norvegicus) (Q9ERZ8 whole entry): as above

Rattus norvegicus [14] = assay: Effect on mean arterial pressure in Sprague-Dawley rat at 3 to 10 mg/kg, iv; assay type: ADME, organism-based, Artery; set-up: dose 3-10 mg/kg, route intravenous; conditions: in vivo; how it was run: as §2
Rattus norvegicus [15] = assay: Decrease in lung/body weight ratio in GSK1016790A-induced Sprague-Dawley rat pulmonary edema model at 3 mg/kg, iv administered 30 mins prior to GSK-1016790A injection; assay type: functional, organism-based; set-up: dose 3 mg/kg; how it was run: as §2
Rattus norvegicus [16] = assay: Reduction of GSK-1016790A-induced decrease in mean arterial pressure in iv dosed Sprague-Dawley rat administered 30 mins prior to GSK-1016790A injection; assay type: functional, organism-based; conditions: Artery; how it was run: as §2
Plasma [17] = assay: Stability of the compound in Sprague-Dawley rat plasma at 1 mg/kg, iv by HPLC-MS/MS analysis; assay type: ADME, organism-based; set-up: dose 1 mg/kg, route intravenous; conditions: in vivo
Plasma [18] = assay: as §1; assay type: ADME, organism-based; set-up: dose 2 mg/kg, route oral; conditions: in vivo, BLD = below limit of detection

| Structure (SMILES) | half-life [1] [h] | clearance [2] [mL/min/kg] | IC50 [3] [nM] | bioavailability [4] [%] | other results |
| --- | --- | --- | --- | --- | --- |
| Cc1ccc(N2CCC(n3c(NC(C)C)nc4c(C(=O)N(C)C)c(Cl)c(Cl)cc43)CC2)cc1 | 1.6 | 18 | 126 | 38 |  |
| Cc1cccc(N2CCC(n3c(NC(C)C)nc4c(C(=O)N(C)C)c(Cl)c(Cl)cc43)CC2)c1 | 3.2 | 12 | 126 | 76 |  |
| CC(C)Nc1nc2c(C(=O)N(C)C)c(Cl)c(Cl)cc2n1C1CCN(c2ccc(C3CCCCC3)cc2)CC1 | 2.8 | 9.3 | 31.6 | 7 |  |
| CC(C)Nc1nc2c(C(=O)N(C)C)c(Cl)c(Cl)cc2n1C1CCN(c2ccccc2)CC1 |  |  | 200 |  |  |
| CC(C)Nc1nc2c(C(=O)N(C)C)c(Cl)c(Cl)cc2n1-c1ccc(N2CCCCC2)cc1 |  |  | 631 |  |  |
| CC(C)Nc1nc2c(C(=O)N(C)C)c(Cl)c(Cl)cc2n1C1CCN(c2ccc(OC(C)C)cc2)CC1 | 2.1 | 46 | 12.6 | 36 |  |
| CC(C)Nc1nc2c(C(=O)N(C)C)c(Cl)c(Cl)cc2n1C1CCN(C(=O)Nc2ccccc2)CC1 |  |  | 2510 |  |  |
| CC(C)Nc1nc2c(C(=O)N(C)C)c(Cl)c(Cl)cc2n1C1CCN(c2ccc(C(C)(C)C#N)cc2)CC1 | 1.6 | 13 | 31.6 | 31 | Cp(f) (Plasma [5]): 3.3%; Cp(f) (Plasma [6]): 4.4%; inhibition (INH) [7]: Not Active; Activity (Rattus norvegicus [8]): Active; Activity [9]: inactive; inhibition [10]: inactive; inhibition (INH) [11]: Not Active; IC50 [12]: 32 nM; Activity [13]: inactive; Activity (Rattus norvegicus [14]): Non-toxic; Activity (Rattus norvegicus [15]): inactive; Activity (Rattus norvegicus [16]): Dose-dependent effect |
| CC(C)Nc1nc2c(C(=O)N(C)C)c(Cl)c(Cl)cc2n1C1CCN(c2ccc(C(C)(C)C)cc2)CC1 | 3.7 | 34 | 50.1 | 39 |  |
| CC(C)Nc1nc2c(C(=O)N(C)C)c(Cl)c(Cl)cc2n1C1CCN(c2ccc(C(C)(C)C(=O)O)cc2)CC1 |  |  | > 10000 |  |  |
| CC(C)Nc1nc2c(C(=O)N(C)C)c(Cl)c(Cl)cc2n1C1CCN(S(=O)(=O)c2ccc(Cl)cc2)CC1 |  |  | 3980 |  |  |
| COC(=O)C(C)(C)c1ccc(N2CCC(n3c(NC(C)C)nc4c(C(=O)N(C)C)c(Cl)c(Cl)cc43)CC2)cc1 |  |  | 15.8 |  | Stability (Plasma [17]): Unstable; t1/2 (Plasma [18]): BLD |
| CC(C)Nc1nc2c(C(=O)N(C)C)c(Cl)c(Cl)cc2n1CC1CCN(c2ccccc2)CC1 |  |  | 5010 |  |  |
| CC(C)Nc1nc2c(C(=O)N(C)C)c(Cl)c(Cl)cc2n1C1CCN(C(=O)c2ccc(C(C)(C)C)cc2)CC1 |  |  | 1260 |  |  |
| CC(C)Nc1nc2c(C(=O)N(C)C)c(Cl)c(Cl)cc2n1C1CCN(c2ccc(C3(C#N)CCOCC3)cc2)CC1 | 2.1 | 25 | 3.2 | 22 |  |
| CC(C)Nc1nc2c(C(=O)N(C)C)c(Cl)c(Cl)cc2n1C1CCN(Cc2ccccc2)CC1 |  |  | 1000 |  |  |
